Measured values: ChEMBL document CHEMBL1142492 (J Med Chem, 2008)

How the values were obtained:
[1] = target: RAC-beta serine/threonine-protein kinase (Homo sapiens) (UniProt P31751); assay: Inhibition of AKT2 at 3 uM
[2] = target: RAC-alpha serine/threonine-protein kinase (Homo sapiens, UniProt P31749); assay: Inhibition of AKT1 after 55 mins
[3] = target: Serine/threonine-protein kinase MRCK alpha (Homo sapiens) (UniProt Q5VT25); conditions: 3 uM
[4] = Half life in Sprague-Dawley rat at 1 mg/kg, iv; conditions: in vivo
[5] = target: Neuropeptide Y receptor type 1 (Homo sapiens) (UniProt P25929); assay: Inhibition of human neuropeptide Y Y1 receptor at 3 uM
Outline: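 Counter-screen binding/enzyme panel at single 3 μM, n=2; results as percent inhibition. Species per target as listed (rat NMDA, GABAA sites; human receptors, transporters; rabbit ACE).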

[6] = target: Dual specificity testis-specific protein kinase 1 (Homo sapiens) (UniProt Q15569); assay: Inhibition of TESK1 at 3 uM
[7] = target: Insulin receptor-related protein (Homo sapiens) (UniProt P14616); assay: Inhibition of INSRR at 3 uM
[8] = target: Tyrosine-protein kinase receptor Tie-1 (Homo sapiens) (UniProt P35590); assay: Inhibition of TIE1 at 3 uM
[9] = target: Inhibitor of nuclear factor kappa-B kinase subunit beta (Homo sapiens) (UniProt O14920); assay: Inhibition of IKK-beta at 3 uM
[10] = target: Mitogen-activated protein kinase kinase kinase 20 (Homo sapiens) (UniProt Q9NYL2); assay: Inhibition of ZAK at 3 uM
[11] = target: Calcium/calmodulin-dependent protein kinase type 1G (Homo sapiens) (UniProt Q96NX5); assay: Inhibition of CAMK1G at 3 uM
[12] = target: Serine/threonine-protein kinase pim-1 (Homo sapiens) (UniProt P11309); assay: Inhibition of PIM1 at 3 uM
[13] = target: Death-associated protein kinase 1 (Homo sapiens) (UniProt P53355); assay: Inhibition of DAPK1 at 3 uM
[14] = target: Proto-oncogene tyrosine-protein kinase receptor Ret (Homo sapiens) (UniProt P07949); assay: Inhibition of RET at 3 uM
[15] = target: Casein kinase I isoform gamma-3 (Homo sapiens) (UniProt Q9Y6M4); assay: Inhibition of CSNK1G3 at 3 uM
[16] = target: LIM domain kinase 2 (Homo sapiens) (UniProt P53671); assay: Inhibition of LIMK2 at 3 uM
[17] = target: Tyrosine-protein kinase receptor TYRO3 (Homo sapiens) (UniProt Q06418); assay: Inhibition of TYRO3 at 3 uM
[18] = target: Mitogen-activated protein kinase kinase kinase 11 (Homo sapiens) (UniProt Q16584); assay: Inhibition of MLK3 at 3 uM
[19] = target: Mitogen-activated protein kinase kinase kinase kinase 4 (Homo sapiens) (UniProt O95819); assay: Inhibition of MAP4K4 at 3 uM
[20] = species: Oryctolagus cuniculus; conditions: 3 uM
[21] = target: Alpha-1A adrenergic receptor (Rattus norvegicus) (UniProt P43140); assay: Inhibition of rat adrenergic alpha1A receptor at 3 uM
[22] = target: Cyclin-dependent kinase 7 (Homo sapiens) (UniProt P50613); assay: Inhibition of CDK7 at 3 uM
[23] = target: Serine/threonine-protein kinase N1 (Homo sapiens) (UniProt Q16512); assay: Inhibition of PKN1 at 3 uM
[24] = target: 5'-AMP-activated protein kinase catalytic subunit alpha-2 (Homo sapiens) (UniProt P54646); assay: Inhibition of AMPKalpha2 at 3 uM
[25] = target: Epidermal growth factor receptor (Homo sapiens) (UniProt P04626+P00533+Q15303+P21860); assay: Inhibition of EGFR L747-S752del,P753S mutant at 3 uM; format: protein assay
[26] = target: Dual specificity protein kinase CLK2 (Homo sapiens) (UniProt P49760); assay: Inhibition of CLK2 at 3 uM
[27] = target: Epidermal growth factor receptor (Homo sapiens) (UniProt P00533); assay: Inhibition of EGFR at 3 uM
Outline: (§1)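 Single-concentration kinase panel scoring: each value is the percentage of enzyme activity remaining relative to a DMSO-only control. An activity statistically indistinct from DMSO control was scored "no hit".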

[28] = target: Serine/threonine-protein kinase DCLK3 (Homo sapiens) (UniProt Q9C098); assay: Inhibition of DCAMKL3 at 3 uM
[29] = tested on: Mast/stem cell growth factor receptor Kit (Homo sapiens), P10721 [V559D,T670I]; assay: Inhibition of KIT V559D,T670I mutant at 3 uM
[30] = target: Vascular endothelial growth factor receptor 1 (Homo sapiens) (UniProt P17948); assay: Inhibition of FLT1 at 3 uM; outline: as §1
[31] = target: Activin receptor type-1 (Homo sapiens) (UniProt Q04771); assay: Inhibition of ACVR1 at 3 uM
[32] = target: MAP kinase-interacting serine/threonine-protein kinase 2 (Homo sapiens) (UniProt Q9HBH9); assay: Inhibition of MKNK2 at 3 uM
[33] = target: Casein kinase II subunit alpha' (Homo sapiens) (UniProt P19784); assay: Inhibition of CSNK2A2 at 3 uM
[34] = target: Cyclin-dependent kinase 5 (Homo sapiens) (UniProt Q00535); assay: Inhibition of CDK5 at 3 uM
[35] = target: Calcium/calmodulin-dependent protein kinase type II subunit alpha (Homo sapiens) (UniProt Q9UQM7); assay: Inhibition of CAMK2A at 3 uM
[36] = target: NT-3 growth factor receptor (Homo sapiens) (UniProt Q16288); assay: Inhibition of TRKC at 3 uM
[37] = target: Serine/threonine-protein kinase 32B (Homo sapiens) (UniProt Q9NY57); assay: Inhibition of YANK2 at 3 uM
[38] = target: Phosphatidylinositol 4-phosphate 3-kinase C2 domain-containing subunit beta (Homo sapiens) (UniProt O00750); assay: Inhibition of PIK3C2B at 3 uM
[39] = target: CYP3A4 (Homo sapiens, UniProt P08684); assay: Inhibition of human CYP3A4 at 10 uM; format: ADME
[40] = target: Serine/threonine-protein kinase DCLK2 (Homo sapiens) (UniProt Q8N568); assay: Inhibition of DCAMKL2 at 3 uM
[41] = target: Protein kinase C eta type (Homo sapiens) (UniProt P24723); assay: Inhibition of PRKCH at 3 uM
[42] = species: Mus musculus; conditions: 3 uM
[43] = target: Mitogen-activated protein kinase kinase kinase kinase 3 (Homo sapiens) (UniProt Q8IVH8); assay: Inhibition of MAP4K3 at 3 uM
[44] = target: SRSF protein kinase 3 (Homo sapiens) (UniProt Q9UPE1); assay: Inhibition of SRPK3 at 3 uM
[45] = target: Receptor-interacting serine/threonine-protein kinase 2 (Homo sapiens) (UniProt O43353); assay: Inhibition of RIPK2 at 3 uM

Chain of Death-associated protein kinase 1 (Homo sapiens) (P53355 whole entry, looked up): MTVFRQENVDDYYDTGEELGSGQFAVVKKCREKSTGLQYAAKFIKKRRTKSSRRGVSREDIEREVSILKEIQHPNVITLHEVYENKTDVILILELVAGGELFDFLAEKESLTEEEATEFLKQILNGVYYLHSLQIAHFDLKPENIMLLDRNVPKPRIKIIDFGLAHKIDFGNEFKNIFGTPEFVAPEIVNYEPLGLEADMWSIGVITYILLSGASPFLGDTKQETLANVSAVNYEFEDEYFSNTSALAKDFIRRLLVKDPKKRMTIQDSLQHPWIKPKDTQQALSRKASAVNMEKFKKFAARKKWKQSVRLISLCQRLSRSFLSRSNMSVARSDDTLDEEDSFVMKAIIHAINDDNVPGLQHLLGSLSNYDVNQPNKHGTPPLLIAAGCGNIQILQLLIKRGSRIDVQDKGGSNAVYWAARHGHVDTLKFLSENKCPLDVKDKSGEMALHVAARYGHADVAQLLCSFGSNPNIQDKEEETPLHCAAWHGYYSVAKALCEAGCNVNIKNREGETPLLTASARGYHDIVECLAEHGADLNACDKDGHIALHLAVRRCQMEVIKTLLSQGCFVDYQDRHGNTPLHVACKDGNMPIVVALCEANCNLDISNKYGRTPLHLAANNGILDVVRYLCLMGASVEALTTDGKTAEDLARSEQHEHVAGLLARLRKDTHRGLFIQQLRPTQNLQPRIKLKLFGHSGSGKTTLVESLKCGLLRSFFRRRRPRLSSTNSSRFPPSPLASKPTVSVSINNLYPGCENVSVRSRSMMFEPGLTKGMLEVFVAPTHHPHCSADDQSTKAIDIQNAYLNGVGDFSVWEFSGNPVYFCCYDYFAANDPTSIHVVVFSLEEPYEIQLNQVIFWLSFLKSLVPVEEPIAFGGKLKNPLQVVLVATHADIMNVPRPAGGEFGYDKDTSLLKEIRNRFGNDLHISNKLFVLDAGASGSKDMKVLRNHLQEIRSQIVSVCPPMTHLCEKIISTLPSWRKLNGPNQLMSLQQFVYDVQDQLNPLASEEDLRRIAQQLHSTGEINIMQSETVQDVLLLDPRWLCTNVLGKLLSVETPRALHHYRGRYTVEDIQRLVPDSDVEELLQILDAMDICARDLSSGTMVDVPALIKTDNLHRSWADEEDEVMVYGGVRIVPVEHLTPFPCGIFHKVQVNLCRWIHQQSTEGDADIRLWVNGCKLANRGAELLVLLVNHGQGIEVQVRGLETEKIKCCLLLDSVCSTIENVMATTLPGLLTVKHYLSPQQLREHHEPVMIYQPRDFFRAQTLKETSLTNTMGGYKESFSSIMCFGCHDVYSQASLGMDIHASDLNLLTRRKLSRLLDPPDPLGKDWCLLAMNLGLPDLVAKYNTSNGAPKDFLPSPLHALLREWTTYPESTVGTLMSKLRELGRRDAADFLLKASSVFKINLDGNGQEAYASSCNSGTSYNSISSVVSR
Chain of Serine/threonine-protein kinase DCLK3 (Homo sapiens) (Q9C098 whole entry): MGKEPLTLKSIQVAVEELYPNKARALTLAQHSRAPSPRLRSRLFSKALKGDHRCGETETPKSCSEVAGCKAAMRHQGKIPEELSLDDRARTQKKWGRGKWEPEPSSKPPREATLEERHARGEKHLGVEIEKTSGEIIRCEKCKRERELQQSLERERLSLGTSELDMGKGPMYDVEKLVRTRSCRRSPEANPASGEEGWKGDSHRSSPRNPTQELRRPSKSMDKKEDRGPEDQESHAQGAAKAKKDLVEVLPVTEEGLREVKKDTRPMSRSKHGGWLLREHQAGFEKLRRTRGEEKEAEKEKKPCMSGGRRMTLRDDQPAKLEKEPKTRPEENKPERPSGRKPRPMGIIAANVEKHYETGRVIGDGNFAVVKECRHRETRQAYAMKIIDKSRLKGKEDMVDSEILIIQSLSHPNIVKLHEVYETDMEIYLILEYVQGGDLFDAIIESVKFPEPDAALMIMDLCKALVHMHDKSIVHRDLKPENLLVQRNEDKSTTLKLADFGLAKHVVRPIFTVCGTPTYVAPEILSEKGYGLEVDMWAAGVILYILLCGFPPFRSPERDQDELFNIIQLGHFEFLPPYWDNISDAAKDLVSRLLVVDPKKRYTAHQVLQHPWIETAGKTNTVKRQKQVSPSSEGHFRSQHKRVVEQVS
Chain of Cyclin-dependent kinase 7 (Homo sapiens) (P50613 whole entry): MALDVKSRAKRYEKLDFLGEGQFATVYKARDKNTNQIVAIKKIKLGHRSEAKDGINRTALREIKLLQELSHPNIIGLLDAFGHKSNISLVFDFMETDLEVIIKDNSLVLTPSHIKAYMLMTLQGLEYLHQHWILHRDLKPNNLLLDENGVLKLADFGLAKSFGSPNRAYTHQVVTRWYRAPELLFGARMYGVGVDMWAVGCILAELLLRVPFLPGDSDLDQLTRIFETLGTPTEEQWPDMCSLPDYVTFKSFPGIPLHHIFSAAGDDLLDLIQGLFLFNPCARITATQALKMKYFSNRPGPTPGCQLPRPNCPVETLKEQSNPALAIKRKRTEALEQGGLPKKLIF
Chain of Serine/threonine-protein kinase 32B (Homo sapiens) (Q9NY57 whole entry, the tested form may be a part): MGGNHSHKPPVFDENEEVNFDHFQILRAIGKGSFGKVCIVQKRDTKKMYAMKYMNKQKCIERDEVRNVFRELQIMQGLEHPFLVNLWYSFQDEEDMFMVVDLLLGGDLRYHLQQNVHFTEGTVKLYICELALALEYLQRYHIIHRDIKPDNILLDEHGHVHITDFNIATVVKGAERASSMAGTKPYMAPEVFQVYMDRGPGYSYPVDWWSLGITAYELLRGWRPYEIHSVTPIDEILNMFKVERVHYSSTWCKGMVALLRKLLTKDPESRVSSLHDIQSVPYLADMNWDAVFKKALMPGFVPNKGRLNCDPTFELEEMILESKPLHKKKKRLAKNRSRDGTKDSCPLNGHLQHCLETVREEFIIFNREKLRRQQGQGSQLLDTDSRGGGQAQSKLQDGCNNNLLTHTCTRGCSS
Chain of Casein kinase I isoform gamma-3 (Homo sapiens) (Q9Y6M4 whole entry, looked up, the tested form may be a part, canonical isoform): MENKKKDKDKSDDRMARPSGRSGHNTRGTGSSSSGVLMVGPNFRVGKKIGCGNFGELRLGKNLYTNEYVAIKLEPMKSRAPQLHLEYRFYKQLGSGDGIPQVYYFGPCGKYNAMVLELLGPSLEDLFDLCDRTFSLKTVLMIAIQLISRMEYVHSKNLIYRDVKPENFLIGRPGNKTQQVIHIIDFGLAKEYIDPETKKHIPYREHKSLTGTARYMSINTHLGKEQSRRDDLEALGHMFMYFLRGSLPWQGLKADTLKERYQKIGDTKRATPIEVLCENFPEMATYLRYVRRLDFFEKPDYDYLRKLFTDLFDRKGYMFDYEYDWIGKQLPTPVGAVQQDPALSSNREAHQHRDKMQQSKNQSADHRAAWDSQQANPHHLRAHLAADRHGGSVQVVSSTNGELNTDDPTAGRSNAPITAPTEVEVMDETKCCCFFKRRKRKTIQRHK
Chain of Mitogen-activated protein kinase kinase kinase 11 (Homo sapiens) (Q16584 whole entry, looked up): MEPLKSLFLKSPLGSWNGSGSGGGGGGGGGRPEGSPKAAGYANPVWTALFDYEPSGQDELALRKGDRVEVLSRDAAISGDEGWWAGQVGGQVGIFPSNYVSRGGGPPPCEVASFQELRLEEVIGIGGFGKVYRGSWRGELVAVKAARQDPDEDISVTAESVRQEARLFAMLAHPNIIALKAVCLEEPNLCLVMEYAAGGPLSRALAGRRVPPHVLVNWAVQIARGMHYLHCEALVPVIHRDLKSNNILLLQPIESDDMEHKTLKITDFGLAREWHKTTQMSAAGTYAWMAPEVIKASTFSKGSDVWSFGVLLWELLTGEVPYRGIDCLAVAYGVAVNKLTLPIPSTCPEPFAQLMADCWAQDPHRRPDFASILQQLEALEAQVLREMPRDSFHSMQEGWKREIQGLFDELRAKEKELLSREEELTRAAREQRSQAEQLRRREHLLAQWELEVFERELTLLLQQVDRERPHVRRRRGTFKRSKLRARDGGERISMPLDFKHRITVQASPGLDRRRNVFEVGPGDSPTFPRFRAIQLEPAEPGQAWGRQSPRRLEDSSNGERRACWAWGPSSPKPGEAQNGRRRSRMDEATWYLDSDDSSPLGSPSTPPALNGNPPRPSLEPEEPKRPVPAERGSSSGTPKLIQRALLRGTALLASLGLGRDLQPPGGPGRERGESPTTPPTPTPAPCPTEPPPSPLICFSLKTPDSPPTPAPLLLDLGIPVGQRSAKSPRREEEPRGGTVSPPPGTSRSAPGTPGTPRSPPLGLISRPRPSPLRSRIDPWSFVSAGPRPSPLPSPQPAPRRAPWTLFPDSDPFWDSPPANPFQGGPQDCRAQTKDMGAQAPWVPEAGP
Chain of Serine/threonine-protein kinase pim-1 (Homo sapiens) (P11309 whole entry, looked up): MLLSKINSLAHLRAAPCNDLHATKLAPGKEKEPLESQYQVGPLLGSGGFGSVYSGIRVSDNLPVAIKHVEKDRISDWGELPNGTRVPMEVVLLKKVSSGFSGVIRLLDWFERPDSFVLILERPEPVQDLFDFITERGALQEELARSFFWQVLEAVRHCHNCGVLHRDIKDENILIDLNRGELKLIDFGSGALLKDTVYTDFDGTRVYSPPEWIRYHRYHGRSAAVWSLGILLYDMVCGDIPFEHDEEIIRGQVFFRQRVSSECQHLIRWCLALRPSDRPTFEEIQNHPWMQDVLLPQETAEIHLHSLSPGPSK
Chain of Neuropeptide Y receptor type 1 (Homo sapiens) (P25929 whole entry): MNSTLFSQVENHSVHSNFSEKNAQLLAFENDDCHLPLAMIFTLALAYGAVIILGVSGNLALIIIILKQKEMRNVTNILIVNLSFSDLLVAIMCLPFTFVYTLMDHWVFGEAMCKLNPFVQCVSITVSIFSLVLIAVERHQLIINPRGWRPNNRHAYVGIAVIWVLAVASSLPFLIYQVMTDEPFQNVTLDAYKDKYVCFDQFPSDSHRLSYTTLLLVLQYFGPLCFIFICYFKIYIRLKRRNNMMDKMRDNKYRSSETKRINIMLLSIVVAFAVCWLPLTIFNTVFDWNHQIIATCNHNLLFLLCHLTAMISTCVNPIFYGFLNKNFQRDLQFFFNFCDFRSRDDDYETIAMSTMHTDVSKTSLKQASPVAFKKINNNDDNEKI

With `CN(C)CCOc1cc(-c2cn[nH]c2)ccc1NC(=O)C1COc2ccccc2O1` (stereo not given) [SR-3677] the inhibition [1] was less than 10%, the IC50 [2] was 7.49 µM and the inhibition [3] was less than 10%. It also gave a half-life [4] of 48 min, an inhibition [5] of -8% and an inhibition [6] of less than 10%. For the same compound, the inhibition [7] was less than 10%, the inhibition [8] was less than 10% and the inhibition [9] was less than 10%. The inhibition [10] was less than 10%, the inhibition [11] was less than 10% and the inhibition [12] was less than 10%. It also gave an inhibition [13] of less than 10%, an inhibition [14] of less than 10% and an inhibition [15] of less than 10%. It also gave an inhibition [16] of less than 10%, an inhibition [17] of less than 10% and an inhibition [18] of less than 10%. It also gave an inhibition [19] of less than 10%, an inhibition [20] of 4% and an inhibition [21] of 53%. It also gave an inhibition [22] of less than 10%, an inhibition [23] of less than 10% and an inhibition [24] of less than 10%. It also gave an inhibition [25] of less than 10%, an inhibition [26] of 70% and an inhibition [27] of less than 10%. The inhibition [28] was less than 10%, the inhibition [29] was less than 10% and the inhibition [30] was less than 10%. The inhibition [31] was less than 10%, the inhibition [32] was less than 10% and the inhibition [33] was less than 10%. The inhibition [34] was less than 10%, the inhibition [35] was less than 10% and the inhibition [36] was less than 10%. The inhibition [37] was less than 10%, the inhibition [38] was less than 10% and the inhibition at 10 µM [39] was 0%. The inhibition [40] was less than 10%, the inhibition [41] was less than 10% and the inhibition [42] was -2%. The inhibition [43] was less than 10%, the inhibition [44] was less than 10% and the inhibition [45] was less than 10%.
